For 29 compounds, IC50, Activity and selectivity ratio results are on record in ChEMBL document CHEMBL1156821, “Transforming rhinacanthin analogues from potent anticancer agents into potent antimalarial agents” (J Med Chem, 2010).

Each structure is given as a SMILES string. The source made the active and inactive calls. The rule behind the calls is not given here. Where only a bound is given, the exact number is not on record here.

Series [1] concerns Plasmodium falciparum. The series is described as follows: Antimalarial activity against multidrug-resistant Plasmodium falciparum K1 infected in erythrocytes after 48 hrs by [3H]hypoxanthine incorporation assay. It is filed as functional, organism-based. In a few lines:
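P. falciparum K1 (multidrug-resistant) was grown in RPMI 1640 with 20 mM HEPES, 32 mM NaHCO3, 10% […] human serum and 3% erythrocytes, at 37 C under 3% CO2. Early-ring cultures (1.5% erythrocytes, 1% parasitemia) were exposed to compound for 24 h at 0.1% final DMSO. [3H]hypoxanthine (0.5 μCi) was then added for a further 24 h, and incorporation was counted by scintillation. IC50 is the 50% growth reduction; values are the mean of six replicates; dihydroartemisinin was the reference.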

The subject of another series is Vero. The series is described as follows: Cytotoxicity against African green monkey Vero cells by MTT assay. It is filed as cell-based. As to conditions: Chlorocebus sabaeus.
Series [2] deals with Saccharomyces cerevisiae. The series is described as follows: Inhibition of electron transfer from Q(o) site to iron cluster of Saccharomyces cerevisiae CK Cytochrome b-c1 complex assessed as DQH-induced reduction of cyt bc1 complex by redoxdifference spectra. A digest of the protocol:
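Purified yeast bc1 at 2 μM in 50 mM K-phosphate with 0.05% UM; inhibitors added at final 5 μM (test) or 40 μM (stigmatellin, antimycin A). Redox difference spectra recorded as decylubiquinol-reduced bc1-inhibitor complex minus protein-inhibitor complex.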

A short description of series [3]: Inhibition of wild type Saccharomyces cerevisiae CK Cytochrome b-c1 complex by spectrophotometry. In a few lines: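 Purified bc1 from wild-type yeast strain CKWT grown in YPGal was diluted to 8 nM. Inhibitor was added before starting with 50 μM decylubiquinol; 550 nm read at room temperature. IC50 taken from a concentration series.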
The test system of series [4] is Saccharomyces cerevisiae. The series is described as follows: Inhibition of Saccharomyces cerevisiae CK Cytochrome b-c1 complex assessed as DQH-induced reduction of cyt bc1 complex by redoxdifference spectra.
Series [5] is described as follows: Therapeutic index, ratio of IC50 for African green monkey (Cercopithecus aethiops) Vero cells to IC50 for multidrug-resistant Plasmodium falciparum K1. It is filed as cell-based. The settings on record: read-out: Ratio IC50.
Series [6] has as its system Plasmodium falciparum. The series is described as follows: Inhibition of Cytochrome b-c1 complex in Plasmodium falciparum 3D7 cell free extracts assessed as decyclobiquinol-linked cytochrome c reduction by spectrophotometry. A digest of the protocol:
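Cell-free extract of P. falciparum 3D7 was made by 20 s sonication on ice and adjusted to 0.1 mg protein/mL by Bradford assay. Steady-state decylubiquinol/cytochrome c reductase activity was read at ε550-542nm at 21 C in 50 mM potassium phosphate pH 7.5 with 2 mM EDTA, 10 mM KCN and 30 μM equine cytochrome c. Reactions were started with 50 μM decylubiquinol, compound added without preincubation, DMSO ≤0.3%. IC50 came from four-parameter sigmoidal fits of three separate assays.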

The nature of series [7]: Inhibition of Cytochrome b-c1 complex in Wistar rat liver microsomes assessed as decyclobiquinol-linked cytochrome c reduction by spectrophotometry. Set-up: species or system Microsome. A digest of the protocol:
(§1)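 Steady-state decylubiquinol/cytochrome c reductase in yeast mitochondrial membranes (YPD-grown at 28 C) or male Wistar rat (125-170 g) liver microsomes. bc1 set to 5 nM; 50 mM K-phosphate pH 7.5, 2 mM EDTA, 10 mM KCN, 30 μM equine cytochrome c. Start: 50 μM decylubiquinol. ε550-542nm read at 21 C; no preincubation, DMSO ≤0.3%. IC50 from four-parameter sigmoidal fit, three separate assays.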
On the technique in general: Liver microsomes are a subcellular fraction often used to study metabolism.

Series [8] in a line: Inhibition of Cytochrome b-c1 complex in yeast mitochondrial membrane assessed as decyclobiquinol-linked cytochrome c reduction by spectrophotometry. It is filed as cell membranes, Saccharomyces cerevisiae. In a few lines:
as §1

Setting [9] is: Plasmodium falciparum, K1, read-out: IC50.

On to `CCCCCCCCCCCCCCCCCC(=O)OCC(C)(C)CC1=C(O)C(=O)c2ccccc2C1=O`, for which the concentration for half-maximal inhibition (IC50) with Plasmodium falciparum [1] (setting [9]) is 133 nM; in the series on Vero it was 15500 nM.
`CCCC(C)C(=O)OCC(C)(C)CC1=C(O)C(=O)c2ccccc2C1=O` (centres undefined): the IC50 in the series on Plasmodium falciparum [1] (setting [9]) and with Vero was 120 nM each time.
As for `CC(C)CC(=O)OCC(C)(C)CC1=C(O)C(=O)c2ccccc2C1=O`, the IC50 in the series on Plasmodium falciparum [1] (setting [9]) was found to be 410 nM; in the series with Vero, 550 nM.
Turning to `CC[C@H](C)C(=O)OCC(C)(C)CC1=C(O)C(=O)c2ccccc2C1=O`, the IC50 was determined as 110 nM in the series on Plasmodium falciparum [1] (setting [9]) and 570 nM with Vero.
On the same counts, the results for `CC(=O)OCC(C)(C)CC1=C(O)C(=O)c2ccccc2C1=O` are 10900 nM and 139000 nM.
As for `C/C=C(C)/C=C/C=C/[C@H](OC)[C@@H](C)[C@@H](OC)[C@@H](C)CCc1oc2c(O)c(OC)cc(OC)c2c(=O)c1C` [STIGMATELLIN], the outcome in the series on Saccharomyces cerevisiae [2] was Active. For the same compound, the IC50 in series [3] was determined as 9.1 nM.
With `CCCC(=O)OCC(C)(C)CC1=C(O)C(=O)c2ccccc2C1=O`, the IC50 in the series on Plasmodium falciparum [1] (setting [9]) was 910 nM; in the series with Vero, 73200 nM.
On the same counts, the results for `CCC(CC)C(=O)OCC(C)(C)CC1=C(O)C(=O)c2ccccc2C1=O` are 16600 nM and 104000 nM.
Turning to `C[C@H]1[C@@H](O)O[C@@H]2O[C@@]3(C)CC[C@H]4[C@H](C)CC[C@@H]1[C@@]24OO3` [ARTENIMOL], the IC50 in the series on Plasmodium falciparum [1] (setting [9]) was found to be 3.5 nM.
Turning to `CCCCCCCC(=O)OCC1(CC2=C(O)C(=O)c3ccccc3C2=O)CCCCC1`, in the series on Plasmodium falciparum [1] (setting [9]), the IC50 worked out at 2630 nM.
On to `CCCCCC[C@H]1C(=O)O[C@H](C)[C@H](NC(=O)c2cccc(NC=O)c2O)C(=O)O[C@@H](C)[C@@H]1OC(=O)CC(C)C`, for which the result in the series on Saccharomyces cerevisiae [4] was Active.
`CCCCCCC(C)C(=O)OCC(C)(C)CC1=C(O)C(=O)c2ccccc2C1=O` (centres undefined): the IC50 with Plasmodium falciparum [1] (setting [9]) stood at 110 nM; in the series with Vero, 450 nM.
Take `CCCC(=O)OCCCC1=C(O)C(=O)c2ccccc2C1=O`: in the series with Plasmodium falciparum [1], the IC50 entry is recorded as “Not Active”.
In the case of `CCCCCC(=O)OCC(C)(C)CC1=C(O)C(=O)c2ccccc2C1=O`, the IC50 in the series with Plasmodium falciparum [1] (setting [9]) was found to be 1120 nM; in the series with Vero it was 169000 nM.
On the same counts, the results for `CCCCCCCCC(=O)OCC(C)(C)CC1=C(O)C(=O)c2ccccc2C1=O` are 500 nM and 150000 nM.
Regarding `CC(C)C(=O)OCC(C)(C)CC1=C(O)C(=O)c2ccccc2C1=O`, the IC50 with Plasmodium falciparum [1] (setting [9]) is 910 nM; in the series on Vero, 123000 nM.
The corresponding values for `CCCCCCC(=O)OCC(C)(C)CC1=C(O)C(=O)c2ccccc2C1=O` are 810 nM and 99300 nM.
As for `CC(=O)OCCCC1=C(O)C(=O)c2ccccc2C1=O`, in the series on Plasmodium falciparum [1], the IC50 entry was “Not Active”.
As for `CCC(C)CC(=O)OCC(C)(C)CC1=C(O)C(=O)c2ccccc2C1=O` (centres undefined), the values for the 50% inhibitory concentration (IC50) in the series with Plasmodium falciparum [1] (setting [9]) and with Vero were 190 nM and 2300 nM, respectively.
With `CCCCCCCCCC(=O)OCC(C)(C)CC1=C(O)C(=O)c2ccccc2C1=O`, the IC50 with Plasmodium falciparum [1] (setting [9]) was determined as 720 nM; in the series on Vero it was 203000 nM.
The corresponding values for `CCC(C)C(=O)OCC(C)(C)CC1=C(O)C(=O)c2ccccc2C1=O` (centres undefined) are 220 nM and 870 nM.
Take `CCCCCCCCCCCCCC(=O)OCC(C)(C)CC1=C(O)C(=O)c2ccccc2C1=O`: in series [5], the selectivity ratio came out at 1830. Moreover, the IC50 in the series with Plasmodium falciparum [6] came out at 8 nM; in series [7], 2500 nM; in series [8], 79.6 nM; with Plasmodium falciparum [1] (setting [9]), 32 nM; in series [3], 770 nM; in the series on Vero, 58400 nM. In addition, the result in the series with Saccharomyces cerevisiae [2] was Active.
Regarding `CCCCCCCC(=O)OCCCC1=C(O)C(=O)c2ccccc2C1=O`, the IC50 with Plasmodium falciparum [1] (setting [9]) amounted to 5150 nM.
As to `CCCCCCCCCCC(=O)OCC(C)(C)CC1=C(O)C(=O)c2ccccc2C1=O`, the results for the IC50 in the series with Plasmodium falciparum [1] (setting [9]) and in the series with Vero were 700 nM and over 233000 nM, respectively.
With `CCCCC(=O)OCC(C)(C)CC1=C(O)C(=O)c2ccccc2C1=O`, the results for the concentration for half-maximal inhibition (IC50) in the series on Plasmodium falciparum [1] (setting [9]) and in the series on Vero were 580 nM and 7840 nM, respectively.
As for `CCCCCCCCCCCC(=O)OCC(C)(C)CC1=C(O)C(=O)c2ccccc2C1=O`, the concentration for half-maximal inhibition (IC50) amounted to 900 nM in the series on Plasmodium falciparum [1] (setting [9]) and 249000 nM in the series with Vero.
As to `CCCCCCCC(=O)OCC(C)(C)CC1=C(O)C(=O)c2ccccc2C1=O`, the selectivity ratio in series [5] was over 1990. Further, the IC50 in the series with Plasmodium falciparum [6] is 5.4 nM; in series [7], 3000 nM; in series [8] it was 16 nM; in the series with Plasmodium falciparum [1] (setting [9]), 130 nM; in series [3], 840 nM; in the series with Vero, over 259000 nM. In addition, in the series with Saccharomyces cerevisiae [2], the result was Active.
Consider `CCCCCCCCCCCCCCCC(=O)OCC(C)(C)CC1=C(O)C(=O)c2ccccc2C1=O`, for which the values for the IC50 with Plasmodium falciparum [1] (setting [9]) and with Vero were 30 nM and 4410 nM, respectively.
Turning to `CCC(=O)OCC(C)(C)CC1=C(O)C(=O)c2ccccc2C1=O`, the figures for the IC50 in the series on Plasmodium falciparum [1] (setting [9]) and in the series with Vero were 4100 nM and 60100 nM, respectively.

By IC50 is commonly meant the concentration at which inhibition is half-maximal.
